The values below come from ChEMBL document CHEMBL1126556, “Novel antiasthmatic agents with dual activities of thromboxane A2 synthetase inhibition and bronchodilation. 1. 2-[2-(1-Imidazolyl)alkyl]-1(2H)-phthalazinones” (J Med Chem, 1993).

A short description of data set [1]: Partition coefficient (logP). Type of data set: physicochemical. Conditions: octanol/water.
The species named for data set [2] is Cavia porcellus. The data set is described as follows: Tested in vitro for bronchodilatory activity by spontaneous tone inhibition in guinea pig tracheal strips. It is filed as functional. Conditions: Trachea.
The test system of data set [3] is Cavia porcellus. The data set is described as follows: In vivo inhibitory effect on airway constriction induced by histamine 2-5 micro g/kg iv at 1 min after 10 mg/kg intravenous dose in anesthetized guinea pigs. It is filed as functional. The essentials: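 Male Dunkin-Hartley guinea pigs, anesthetized with pentobarbital 35 mg/kg ip, cannulated at jugular vein and trachea, ventilated at 10 mL/kg and 60 strokes/min. Insufflation pressure recorded continuously by transducer. Histamine given iv every 10 min until the constriction was reproducible. Compound 10 mg/kg iv given 1 min before the next challenge. Result is mean % inhibition against control response, from ≥3 experiments.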

Another data set deals with Rattus norvegicus. As to the kind of experiment: Tested for inhibition of TXA2 production in rat serum by ex vivo assay after peroral dose of 3 mg/kg. Type of data set: functional. As to conditions: route oral. The essentials: (§1)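 Male SD rats (240–260 g), fasted 20 h, dosed orally in 0.5% carboxymethylcellulose or given vehicle. After 1 h under ether, 2 mL cardiac blood was drawn and clotted 90 min at 37 °C. Serum was EtOH-deproteinized and stored at -20 °C. TXB₂ measured by radioimmunoassay. % inhibition calculated against each vehicle control group.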

The target of data set [4] is T1, Thromboxane-A synthase (Rattus norvegicus) (UniProt P49430).
T1 sequence (whole entry): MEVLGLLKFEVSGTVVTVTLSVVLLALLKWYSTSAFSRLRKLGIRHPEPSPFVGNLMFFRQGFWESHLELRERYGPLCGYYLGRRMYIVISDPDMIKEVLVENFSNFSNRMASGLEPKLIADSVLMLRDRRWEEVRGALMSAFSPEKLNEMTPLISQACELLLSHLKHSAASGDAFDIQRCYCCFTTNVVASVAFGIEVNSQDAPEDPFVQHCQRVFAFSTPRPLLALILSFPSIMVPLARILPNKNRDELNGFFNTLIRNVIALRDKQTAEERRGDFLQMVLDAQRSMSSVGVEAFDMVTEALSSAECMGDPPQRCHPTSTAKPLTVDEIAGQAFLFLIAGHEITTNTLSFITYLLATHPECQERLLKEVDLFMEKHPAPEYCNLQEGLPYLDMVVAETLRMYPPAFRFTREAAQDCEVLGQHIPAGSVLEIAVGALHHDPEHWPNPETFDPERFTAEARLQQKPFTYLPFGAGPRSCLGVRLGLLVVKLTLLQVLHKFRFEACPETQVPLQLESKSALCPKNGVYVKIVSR
As to the kind of experiment: Tested for inhibition of thromboxane A2 (TXA2) production in rat serum by ex vivo assay after peroral dose of 30 mg/kg. More on the design: dose 30 mg/kg. Type of data set: functional, organism-based. The essentials: as §1

Data set [5] deals with Thromboxane-A synthase (Oryctolagus cuniculus). As to the kind of experiment: Tested for inhibition of thromboxane A2 (TXA2) production in rabbit by in vitro assay at 1 uM.

As usually defined, the logP is a log measure of how a compound divides between an organic and an aqueous phase. By IC50 is commonly meant the concentration at which inhibition is half-maximal. Usually inhibition in vivo stands for the change of the read-out against control, counted positive when it falls. Broadly, the inhibition is the change of the read-out against control, counted positive when it falls. Higher therefore signals a response far below the control. Compound `O=c1c2ccccc2c(-c2cccnc2)nn1CCn1ccnc1` came in with a lipophilicity (logP) in data set [1] of 0.66. This compound showed a concentration for half-maximal inhibition (IC50) in the data set listed under Cavia porcellus [2] of 26.9 µM. This compound also gave an inhibition in vivo at 10 mg/kg in the data set with Cavia porcellus [3] of 97%. For the same compound, 3 mg/kg produced 63% inhibition in vivo with Rattus norvegicus. In data set [4], this compound gave an inhibition of 90%.

In data set [1], `O=c1c2ccccc2c(-c2cccs2)nn1CCn1ccnc1` displayed a logP of 1.99. In the data set listed under Cavia porcellus [2], this compound gave a half-inhibitory concentration (IC50) of 3.55 µM. For the same compound, the inhibition in vivo at 10 mg/kg in the data set with Cavia porcellus [3] stood at 84%. Further, the figures for the inhibition in data set [4] and in data set [5] were 47% and 22%, respectively.

As for `COc1ccc(-c2nn(CCn3ccnc3)c(=O)c3ccccc23)cc1`, the log partition coefficient (logP) in data set [1] turned out to be 2.06. The compound further gave an IC50 in the data set filed under Cavia porcellus [2] of 25.1 µM. For the same compound, the inhibition in vivo at 10 mg/kg in the data set on Cavia porcellus [3] came to 0%. Moreover, the inhibition in data set [4] was 50%; in data set [5], 74%.

In data set [1], `CCc1ccc(-c2nn(CCn3ccnc3)c(=O)c3ccccc23)cc1` displayed a logP of 3.17. This compound gave an IC50 in the data set filed under Cavia porcellus [2] of 7.76 µM. In the data set with Cavia porcellus [3], this compound displayed an inhibition in vivo at 10 mg/kg of 8%. For the same compound, the inhibition in data set [4] amounted to 55%; in data set [5], 79%.

In data set [1], `CCc1ccc(-c2nn(CCn3ccnc3)c(=O)c3ccccc23)s1` yielded a logP of 3.02. In the data set filed under Cavia porcellus [2], this compound gave a half-maximal inhibitory concentration (IC50) of 1.78 µM. The compound also registered an inhibition in vivo at 10 mg/kg in the data set on Cavia porcellus [3] of 96%. Also, the results for the inhibition in data set [4] and in data set [5] were 52% and 67%, respectively.
